Results reported in publication PMC3924769 (Cell metabolism, 2014).

Experiments:
DAF-12 [1] = target: T1, DAF-12 (Caenorhabditis elegans, UniProt G5EFF5); experiment: Luciferase assay for DAF-12 transcriptional activation in HEK-293T cells; type: cell-based, C. elegans; settings: 1 nM – 3125 nM tested
T1 sequence (G5EFF5 1-753): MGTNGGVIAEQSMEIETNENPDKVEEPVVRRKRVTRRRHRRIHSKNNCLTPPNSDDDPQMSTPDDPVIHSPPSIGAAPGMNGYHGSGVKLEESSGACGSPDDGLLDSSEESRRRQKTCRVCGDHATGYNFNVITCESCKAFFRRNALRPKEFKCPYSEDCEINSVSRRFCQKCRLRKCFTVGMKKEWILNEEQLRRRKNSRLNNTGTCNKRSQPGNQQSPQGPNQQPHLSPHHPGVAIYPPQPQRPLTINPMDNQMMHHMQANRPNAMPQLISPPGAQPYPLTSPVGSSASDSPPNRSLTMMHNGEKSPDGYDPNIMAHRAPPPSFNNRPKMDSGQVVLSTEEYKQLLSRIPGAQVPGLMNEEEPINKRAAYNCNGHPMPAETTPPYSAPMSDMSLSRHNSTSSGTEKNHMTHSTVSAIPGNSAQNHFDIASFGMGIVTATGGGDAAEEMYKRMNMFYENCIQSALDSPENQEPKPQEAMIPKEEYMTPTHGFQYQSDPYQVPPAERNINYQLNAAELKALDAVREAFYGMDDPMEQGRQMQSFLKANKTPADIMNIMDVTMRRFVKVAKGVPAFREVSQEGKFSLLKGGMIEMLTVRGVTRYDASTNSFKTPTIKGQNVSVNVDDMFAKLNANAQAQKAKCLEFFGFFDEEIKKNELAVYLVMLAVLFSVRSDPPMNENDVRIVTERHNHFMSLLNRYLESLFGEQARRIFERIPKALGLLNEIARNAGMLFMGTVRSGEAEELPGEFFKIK
How it was run: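 HEK-293T cells were calcium-phosphate co-transfected with full-length DAF-12, a mir84p-luciferase reporter, GFP and β-galactosidase vectors. Ethanol solutions of test compound (1–3125 nM), or ethanol alone, were added 8 h post-transfection. Luciferase and β-galactosidase activities were read 16 h after addition. A reference dafachronic acid at 100 nM was the positive control. Triplicates, mean ±SD.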

daf-9(dh6) worms = experiment: daf-9; type: in vivo, C. elegans; settings: 27 °C; for daf-9(dh6) dauer rescue activity (in vivo), in words: 0.1 nM – 500 nM tested
How it was run: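 Test compound in ethanol (0.1–500 nM final, calculated over the agar volume) or ethanol alone was mixed with concentrated E. coli OP50 and plated on cholesterol-free NGM agar. About 100 daf-9(dh6) eggs from a 4–8 h egg lay were added per plate and scored for dauer arrest versus development after 60 h at 27 °C. A reference dafachronic acid at 100 nM was the positive control. Two replicates, mean ±SD.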

DAF-12 [2] = target: T1, DAF-12; experiment: Alphascreen assay for ligand-dependent recruitment of SRC1-4 peptide by DAF-12; type: biochemical, C. elegans; settings: read-out: EC50, recruitment of SRC1-4 peptide by DAF-12
How it was run: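 Test compound binding to DAF-12 was measured by AlphaScreen as ligand-dependent recruitment of the SRC1-4 peptide, which carries the SRC-1 NR-box motif. Signal was expressed as fold activation over an ethanol control and reported as mean ±SEM.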

[3] = test system: glp-1;daf-36 double mutant worms; experiment: Lifespan of germline-deficient glp-1; type: in vivo, C. elegans; settings: 100 nM, glp-1;daf-36 worms

Row | SMILES | DAF-12 activation in luciferase assay (in vitro), in words (DAF-12 [1]) | daf-9(dh6) dauer rescue activity (in vivo), in words (daf-9(dh6) worms) | EC50 (DAF-12 [2]) [nM] | EC50 (daf-9(dh6) worms; read-out: EC50, daf-9(dh6) dauer rescue, plate based assay, synthetic compound) [nM] | Restoration of glp-1-dependent lifespan extension [3]
1 | C[C@H](CCC[C@H](C)C(=O)O)[C@H]1CC[C@H]2C3=CCC4C[C@H](O)CC[C@]4(C)[C@H]3CC[C@]12C (stereo partly drawn) [3α-OH-Δ^7-DA, (25S)-3α-hydroxy cholest-7-enoic acid] | active | active | 200 | – | –
2 | CC(CCCC(C)C1CCC2C3=CCC4CC(O)CCC4(C)C3CCC21C)C(=O)O (stereo not drawn) [3β-OH-Δ^7-DA] | did not activate DAF-12 in mammalian cells at any tested concentration | – | – | – | –
3 | C[C@H](CCC[C@H](C)C(=O)O)[C@H]1CC[C@H]2[C@@H]3CCC4CC(=O)CC[C@]4(C)[C@H]3CC[C@]12C (stereo partly drawn) [Δ^0-DA, (25S)-3-keto-cholestanoic acid] | active | active | – | – | –
4 | CC(CCC[C@@H](C)[C@H]1CC[C@H]2C3=CCC4CC(=O)C=C[C@]4(C)[C@H]3CC[C@]12C)C(=O)O (some centres unmarked) [Δ^1,7-DA, 3-oxocholesta-1,7-dienoic acid] | – | – | 15 | 2 | fully restore glp-1-dependent lifespan extension
5 | C[C@H](CCC[C@H](C)C(=O)O)[C@H]1CC[C@H]2C3=CC[C@H]4CC(=O)CC[C@]4(C)[C@H]3CC[C@]12C [Δ^7-DA, Δ^7-dafachronic acid, reference compound] | – | – | 8 | – | fully restore glp-1-dependent lifespan extension
